Measurements as given in ChEMBL document CHEMBL3351240, “Antinociceptive properties of physalins from Physalis angulata” (J Nat Prod, 2014).
Activity calls are given as the source filed them.

What was measured:
[1] = test system: Mus musculus; assay: CNS toxicity in Swiss Webster mouse assessed as reduction in motor performance at 10 mg/kg, ip after 40 mins by open field test; format: organism-based; parameters: dose 10 mg/kg, route intraperitoneal; details: in vivo
Outline: (§1)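 Open-field test 40 min after ip dosing: mice placed singly in 40 × 60 × 50 cm box with 12 floor squares; squares crossed with all four paws counted over 3 min; n = 6; one-way ANOVA with Tukey.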

[2] = test system: Mus musculus; assay: CNS toxicity in Swiss Webster mouse assessed as reduction in motor performance at 10 mg/kg, ip after 40 mins by rotarod test; format: organism-based; parameters: dose 10 mg/kg, route intraperitoneal; details: in vivo
Outline: (§2)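 Rota-rod test: 3 cm bar at 8 rpm; mice pre-selected 24 h earlier by remaining on bar for two consecutive 120 s periods; placed on rod 40 min after ip dosing; time on bar recorded up to 120 s; n = 6; one-way ANOVA with Tukey.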

[3] = test system: Mus musculus; assay: Antinociceptive activity in Swiss Webster mouse assessed as inhibition of formalin-induced late phase pain response at 25 to 100 mg/kg, ip dosed 40 mins before formalin injection; format: functional, organism-based
Outline: (§3)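 Mice acclimated 30 min in chamber, dosed ip 40 min before sc injection of 20 μL 2.5% formalin into dorsal hind paw; licking time of injected paw scored 0−10 min (early phase) and 10−30 min (late phase); n = 7−10; ANOVA with Tukey.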

[4] = test system: Mus musculus; assay: CNS toxicity in Swiss Webster mouse assessed as effect on motor performance at 100 mg/kg, ip after 40 mins by rotarod test; format: organism-based; parameters: dose 100 mg/kg, route intraperitoneal; details: in vivo; outline: as §2
[5] = test system: Mus musculus; assay: Antinociceptive activity in Swiss Webster mouse assessed as inhibition of acetic acid-induced abdominal constrictions at 25 to 100 mg/kg, ip dosed 40 mins before acetic acid injection; format: functional, organism-based; details: Abdomen
Outline: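 Male Swiss Webster mice dosed ip (5% DMSO in saline vehicle) 40 min before ip acetic acid 0.8% v/v, 10 mL/kg; writhes (abdominal contraction with hind-limb stretching) counted over 0−30 min; mean writhing score, n = 10 per group; ANOVA with Tukey.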

[6] = test system: Mus musculus; assay: Antiinflammatory activity in Swiss Webster mouse assessed as reduction in hyperalgesia at 100 mg/kg, ip dosed 40 mins before CFA injection and measured 2 to 6 hrs post CFA stimulus; format: functional, organism-based; parameters: dose 100 mg/kg
Outline: (§4)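 Male Swiss Webster mice (22−28 g) given drug ip in 5% DMSO/saline (dexamethasone in 10% ethanol/saline) 40 min before 20 μL CFA (1 mg/mL heat-killed M. tuberculosis in paraffin oil/mannide monooleate) sc into right hind paw plantar region. Mechanical threshold by von Frey filaments, up−down method, at 2, 4 and 6 h; n = 6; two-way ANOVA with Bonferroni.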

[7] = test system: Mus musculus; assay: Antiinflammatory activity in Swiss Webster mouse assessed as reduction in paw edema at 100 mg/kg, ip dosed 40 mins before CFA injection and measured 2 hrs post CFA stimulus; format: functional, organism-based; parameters: dose 100 mg/kg
Outline: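 Male Swiss Webster mice, ip pretreatment in 5% DMSO/saline 40 min before intraplantar CFA (20 μL, 1 mg/mL heat-killed M. tuberculosis). Paw volume measured by plethysmometer before and 2, 4, 6 h after CFA; edema expressed as percent increase in paw volume; n = 6 mice/group; two-way ANOVA with Bonferroni.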

[8] = test system: Mus musculus; assay: CNS toxicity in Swiss Webster mouse assessed as effect on motor performance at 100 mg/kg, ip after 40 mins by open field test; format: organism-based; parameters: dose 100 mg/kg, route intraperitoneal; details: in vivo; outline: as §1
[9] = test system: Mus musculus; assay: Antinociceptive activity in Swiss Webster mouse assessed as increase in reaction time at 100 mg/kg, ip measured after 3 hrs by tail flick test; format: functional, organism-based; parameters: dose 100 mg/kg
Outline: (§5)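 Mice habituated to restraint cylinder 20 min/day for 5 days; distal 2 cm of tail immersed in 48 ± 0.5 °C water; tail withdrawal latency measured before and after ip dosing (5% DMSO/saline vehicle); 10 s cutoff; n = 6; two-way ANOVA with Bonferroni.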

[10] = test system: Mus musculus; assay: Antinociceptive activity in Swiss Webster mouse assessed as increase in reaction time at 5 mg/kg, ip measured after 3 hrs by tail flick test; format: functional, organism-based; parameters: dose 5 mg/kg; outline: as §5
[11] = test system: Mus musculus; assay: Antinociceptive activity in Swiss Webster mouse assessed as increase in latency time at 5 mg/kg, ip measured after 1 hr by hot plate test; format: functional, organism-based; parameters: dose 5 mg/kg
Outline: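 Hot plate held at 55 ± 1 °C; male Swiss Webster mice; reaction time to hind paw licking or jumping recorded before and after ip dosing (vehicle 5% DMSO in saline); data as difference from baseline; 10 s cutoff; n = 6; two-way ANOVA with Bonferroni.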

[12] = test system: Mus musculus; assay: Antinociceptive activity in Swiss Webster mouse assessed as inhibition of formalin-induced late phase pain response at 5 mg/kg, ip dosed 40 mins before formalin injection; format: functional, organism-based; parameters: dose 5 mg/kg; outline: as §3
[13] = test system: Mus musculus; assay: Antinociceptive activity in Swiss Webster mouse assessed as inhibition of formalin-induced early phase pain response at 5 mg/kg, ip dosed 40 mins before formalin injection; format: functional, organism-based; parameters: dose 5 mg/kg; outline: as §3
[14] = test system: Mus musculus; assay: Antiinflammatory activity in Swiss Webster mouse assessed as reduction in hyperalgesia at 2 mg/kg, ip dosed 40 mins before CFA injection and measured 2 to 6 hrs post CFA stimulus; format: functional, organism-based; parameters: dose 2 mg/kg
Outline: as §4, with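 “ip” for “ip in 5% DMSO/saline”, “ethanol in saline)” for “ethanol/saline)”, “4,” for “4 and”, “h. Mean ± SEM,” for “h;”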

[15] = test system: Mus musculus; assay: Reduction in TNFalpha level in Swiss Webster mouse 2 mg/kg, ip dosed 40 mins before CFA injection and measured 3 hrs post CFA stimulus by ELISA method; format: functional, organism-based; parameters: dose 2 mg/kg; details: at 2 mg/kg
Outline: (§6)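 Mice dosed ip (dexamethasone in 10% ethanol in saline) 40 min before intraplantar CFA; paw skin removed under terminal halothane anesthesia, homogenized 100 mg/mL in PBS with 0.4 M NaCl, 0.05% Tween 20 and protease inhibitors, centrifuged 3000g 10 min, supernatant frozen −70 °C; cytokine by ELISA as pg/mL. n = 6; two-way ANOVA with Bonferroni.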

[16] = test system: Mus musculus; assay: Reduction in IL1-beta level in Swiss Webster mouse 2 mg/kg, ip dosed 40 mins before CFA injection and measured 3 hrs post CFA stimulus by ELISA method; format: functional, organism-based; parameters: dose 2 mg/kg; details: at 2 mg/kg; outline: as §6
[17] = test system: Mus musculus; assay: Antiinflammatory activity in Swiss Webster mouse assessed as reduction in paw edema at 2 mg/kg, ip dosed 40 mins before CFA injection and measured 2 to 6 hrs post CFA stimulus; format: functional, organism-based; parameters: dose 2 mg/kg
Outline: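 Male Swiss Webster mice given drug ip (dexamethasone in 10% ethanol in saline) 40 min before intraplantar CFA (20 μL). Paw volume by plethysmometer before and after CFA, at 2, 4, 6 h; expressed as percent increase in paw volume. Mean ± SEM, n = 6; two-way ANOVA with Bonferroni.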

CN1C(=O)CN=C(c2ccccc2)c2cc(Cl)ccc21 [DIAZEPAM]
Activity [1]: Toxic
Activity [2]: Toxic

C[C@]12C(=O)C=CCC1=CC[C@@H]1[C@@H]2CC[C@]2(O)C(=O)O[C@@]3(C)[C@H]4C[C@]5(C)[C@@H](CO[C@@]16O[C@@]32[C@H]5C6=O)C(=O)O4 [PHYSALIN B]
inhibition [3]: Active
Activity [4]: Non-toxic
inhibition [5]: Dose-dependent effect
inhibition [6]: inactive
inhibition [7]: Active
Activity [8]: Non-toxic
Activity [9]: Active

CN1CC[C@]23c4c5ccc(O)c4O[C@H]2[C@@H](O)C=C[C@H]3[C@H]1C5
Activity [10]: Active
Activity [11]: Active
inhibition [12]: Active
inhibition [13]: Active

C[C@@H]1C[C@H]2[C@@H]3CCC4=CC(=O)C=C[C@]4(C)[C@@]3(F)[C@@H](O)C[C@]2(C)[C@@]1(O)C(=O)CO
inhibition [14]: Active
inhibition [15]: Active
inhibition [16]: Active
inhibition [17]: Active
